ChEMBL document CHEMBL3526060, “Impact of hydrolysis-mediated clearance on the pharmacokinetics of novel anaplastic lymphoma kinase inhibitors” (Drug Metab Dispos, 2013)

Key:
[1] = AUC (0 to infinity) in CD-1 mouse at 2 mg/kg, iv administered as single bolus dose by LC-MS/MS analysis; assay type: ADME, organism-based; set-up: time infinity, dose 2 mg/kg, route intravenous; conditions: plasma
Method in brief: (§1)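 Single 2 mg/kg IV bolus via lateral tail vein to male CD-1 mice. Mice euthanized at 0.083–24 h, 3 per time point (27 animals); cardiac-puncture blood into heparin on ice, plasma spun at 4 °C and immediately extracted with acetonitrile/0.1% formic acid plus IS, LC-MS/MS. Noncompartmental CL = Dose/AUC0–inf, t1/2 = 0.693/k, Vss from AUMC/AUC, MRT = Vss/CL.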

[2] = Plasma clearance in CD-1 mouse at 2 mg/kg, iv administered as single bolus dose by LC-MS/MS analysis; assay type: ADME, organism-based; set-up: dose 2 mg/kg, route intravenous; method in brief: as §1
[3] = Mean residence time in CD-1 mouse at 2 mg/kg, iv administered as single bolus dose by LC-MS/MS analysis; assay type: ADME, organism-based; set-up: dose 2 mg/kg, route intravenous; conditions: in vivo; method in brief: as §1
[4] = Half life in CD-1 mouse at 2 mg/kg, iv administered as single bolus dose by LC-MS/MS analysis; assay type: ADME, organism-based; set-up: dose 2 mg/kg, route intravenous; conditions: in vivo; method in brief: as §1
[5] = Volume of distribution at steady state in CD-1 mouse at 2 mg/kg, iv administered as single bolus dose by LC-MS/MS analysis; assay type: ADME, organism-based; set-up: dose 2 mg/kg, route intravenous; conditions: in vivo, read-out: Vdss; method in brief: as §1
[6] = In vitro half life in CD-1 mouse plasma at 0.83 uM by LC-MS/MS analysis; assay type: ADME, cell-free
Method in brief: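 Screening stability: compound at 0.83 µM in mouse plasma at 37 °C, up to 3 h; timed aliquots quenched into acetonitrile with tolbutamide IS, centrifuged, LC-MS/MS; half-life from depletion, CLint = (0.693/t1/2)/plasma concentration.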

Plasma [7] = test: Drug metabolism in CD-1 mouse plasma assessed as hydrolysis metabolite formation rate by LC-MS/MS analysis; assay type: ADME, cell-free
Method in brief: (§2)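 Mouse plasma depletion kinetics at 37 °C, substrate range 0.0023–5 µM, up to 3 h; samples quenched into acetonitrile/tolbutamide, LC-MS/MS. CLint per concentration from t1/2; apparent Vmax and Km fitted by nonlinear regression to Michaelis-Menten, formation rate simulated from fit; mean of two replicates.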

[8] = Drug metabolism in CD-1 mouse liver microsomes assessed as hydrolysis metabolite formation rate by LC-MS/MS analysis; assay type: ADME
Method in brief: (§3)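 Mouse liver microsomes 0.25 mg/mL in 0.1 M phosphate pH 7.4, with or without 1 mM NADPH, substrate 0.0023–5 µM; sampling to 40 min into acetonitrile/IS, LC-MS/MS depletion. Hydrolysis Vmax/Km solved from no-NADPH incubations, then NADPH-dependent constants; metabolite formation rate simulated from fitted constants; duplicates.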

[9] = Drug metabolism in CD-1 mouse NADPH-fortified liver microsomes assessed as hydrolysis metabolite formation rate by LC-MS/MS analysis; assay type: ADME; method in brief: as §3
Plasma [10] = test: Drug metabolism in CD-1 mouse plasma assessed as maximum intrinsic clearance for hydrolysis metabolite formation by LC-MS/MS analysis; assay type: ADME, cell-free; method in brief: as §2
[11] = Ratio of drug level in blood to plasma in CD-1 mouse at 1 uM treated 20 mins after amide hydrolysis inhibitor DFP challenge measured after 1 hr by LC-MS/MS analysis; assay type: ADME; conditions: whole blood
Method in brief: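 Fresh whole blood pre-incubated 20 min with 100 µM DFP, warmed to 37 °C, spiked to 1 µM, incubated 1 h, then plasma separated; reference plasma spiked at 1 µM. Extracted with 6 volumes acetonitrile/IS, LC-MS/MS; ratio = reference plasma peak area / treated plasma peak area.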

[12] = Fraction unbound in CD-1 mouse liver microsomes after 7 hrs by equilibrium dialysis method; assay type: ADME
Method in brief: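 Equilibrium dialysis of 0.25 mg/mL mouse liver microsomes in phosphate buffer against PBS, 7 h at 37 °C, 5% CO2, test compound 0.1, 0.5 or 2 µM, triplicate; LC-MS/MS; fraction unbound = buffer/microsome concentration.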

[13] = Fraction unbound in CD-1 mouse plasma after 7 hrs by equilibrium dialysis method; assay type: ADME, cell-free
Method in brief: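 Mouse plasma pre-treated 20 min with 100 µM DFP to block hydrolysis, spiked at 0.1, 0.5 or 2 µM, equilibrium dialysis against PBS for 7 h at 37 °C, 5% CO2, triplicate; matrix-matched samples extracted with acetonitrile/IS, LC-MS/MS; fu = buffer/plasma concentration.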

- AUC(0-inf) [1]: 1200 nM·h
- clearance [2]: 2.66 L/h/kg
- MRT [3]: 2.92 h
- half-life [4]: 2.2 h
- Vd [5]: 7.78 L/kg
- half-life at 0.83 µM [6]: 8.5 h
- Vmax(app) (Plasma [7]): 1.14 pmol/min/mL
- Km (Plasma [7]; read-out: Km(app)): 0.68 µM
- Vmax(app) [8]: 5.38 pmol/min/mg
- Km ([8]; read-out: Km(app)): 0.261 µM
- Vmax(app) [9]: 194 pmol/min/mg
- Km ([9]; read-out: Km(app)): 1.95 µM
- CL (Plasma [10]): 1.68 uL/min.ml
- blood plasma ratio at 1 h, 1 µM [11]: 0.9
- fraction unbound at 7 h [12]: 0.22
- fraction unbound at 7 h [13]: 0.012
SMILES: CC(C)NC(=O)[C@H]1CC[C@@H](n2/c(=N/C(=O)c3cccc(C(F)(F)F)c3)[nH]c3ccc(CN4CCC(C(C)(C)O)CC4)cc32)CC1
